Assay outcomes (PubChem)
TRPML3 ag: agonists of human TRPML3 channel. Q8TDD5. HEK293 TRPML3-YFP, Fluo-8 calcium fluorescence; 100% = the carbachol control signal. activation, % at 3 µM. 220,000 tested, 0.29% active;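 active means activation above its plate's cutoff, the mean activation of the plate's test wells plus 3 SD, cut at about 12% in these data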;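 further: 0% = DMSO only wells and 100% = carbachol wells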
Target sequence (Q8TDD5 whole entry, looked up): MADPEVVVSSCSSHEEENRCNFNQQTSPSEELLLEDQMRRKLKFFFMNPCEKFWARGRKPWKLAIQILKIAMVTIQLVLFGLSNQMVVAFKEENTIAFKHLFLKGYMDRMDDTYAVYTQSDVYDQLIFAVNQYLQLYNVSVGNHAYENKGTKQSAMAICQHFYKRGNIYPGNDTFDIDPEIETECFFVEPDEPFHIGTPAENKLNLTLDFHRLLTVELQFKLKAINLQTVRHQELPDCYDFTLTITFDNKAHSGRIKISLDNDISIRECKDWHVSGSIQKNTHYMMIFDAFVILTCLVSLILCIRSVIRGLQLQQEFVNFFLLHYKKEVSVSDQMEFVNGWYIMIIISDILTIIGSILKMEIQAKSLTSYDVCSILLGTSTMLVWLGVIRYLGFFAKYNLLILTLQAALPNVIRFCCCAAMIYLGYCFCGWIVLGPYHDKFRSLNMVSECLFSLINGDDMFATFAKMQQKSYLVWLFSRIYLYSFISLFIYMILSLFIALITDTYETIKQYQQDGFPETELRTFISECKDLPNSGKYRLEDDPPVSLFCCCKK
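system = HEK293 cells stably carrying human TRPML3-YFP | doses = one concentration, 3 µM nominal, 0.3% DMSO | timing = dye loading 1 h 37 °C then 30 min ambient, 125 s read | detection = Fluo-8 calcium dye fluorescence, ex 470-495, em 515-575 nm | benchmarks = high control carbachol 87 µM, low control DMSO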
V1aR counter: activates human V1a receptor in oxytocin agonist counter-screen; P37288; CHO-V1R cells, Fluo-8 calcium fluorescence, agonist mode; 0% DMSO, 100% 3 nM vasopressin; activation, % at 3 µM; 320,000 tested, 0.25% active; AID 2797;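 active means activation above the mean activation of all tested compounds plus 3 SD, per screening run, cut at about 20% in these data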;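 further: signal is peak over basal fluorescence ratio across a 100 second FLIPR read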
zfTRPN1 agonist: zebrafish TRPN1 (NompC) channel agonism; HEK293 zebrafish TRPN1-YFP, Fluo-8 calcium fluorescence; 100% = response to 87 µM carbachol; activation, % at 3 µM; 220,000 tested, 0.18% active; AID 1424;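 active means activation above its plate's cutoff, the mean activation of test wells on that plate plus 3 SD, cut at about 19% in these data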;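 further: 0% = DMSO alone and 100% = 87 µM carbachol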
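Material: zebrafish TRPN1-YFP in HEK293 cells. Doses: one dose of 3 µM, 0.3% DMSO. Incubation: dye 1 h 37 °C plus 30 min RT. Measured by: intracellular calcium fluorescence with Fluo-8.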
OXTR potentiator: potentiators of human oxytocin receptor. CHO-OTR cells, Fluo-8 calcium fluorescence, potentiator mode; 0% = oxytocin EC15, 100% = EC100. activation, % at 3 µM. 320,000 tested, 0.061% active;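 active means activation above that plate's cutoff, the mean activation of tested compounds plus 3 SD, cut at about 6.6% in these data, passing the limit was not always enough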;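 further: 100% uses oxytocin at 75 nM as the full agonist control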
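Assay system: CHO-OTR cells, human receptor / Also added: oxytocin at about EC15, sub-maximal agonist stimulus / Dosing: single dose, 3.0 µM nominal final compound concentration / Incubation: 6 min pre-incubation, 100 s read / Technique: Fluo-8 calcium dye fluorescence / Read-out: % activation vs EC15 and EC100 oxytocin / Benchmarks: EC15 oxytocin low, 75 nM oxytocin high / Replicates: singlicate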
OXTR agonist: agonists of human oxytocin receptor. P30559. CHO-OTR cells, Fluo-8 calcium fluorescence; normalized: DMSO 0%, oxytocin 100%. activation, % at 3 µM. 320,000 tested, 0.32% active. AID 2435;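 active means activation above the mean of all tested compounds plus 3 SD, cutoff set per screening run, cut at about 20% in these data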;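 further: peak over basal fluorescence ratio from a 100 s FLIPR kinetic read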
OXTR ag confirm: confirmation of human oxytocin receptor agonists; shares compounds with OXTR agonist; CHO-OTR cells, Fluo-8 calcium fluorescence, agonist; activation, % at 3 µM; 390 tested, 20% active; AID 434963;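 active means mean activation above about 20% derived from the earlier single-dose screen, limit read from the data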;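 further: peak over minimum fluorescence ratio per well during a 100 second FLIPR read; 0% = DMSO alone and 100% = oxytocin high control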
V1R ag counter 3x: V1R agonism in triplicate, counter-screen for OXTR agonists | shares compounds with OXTR agonist | AID 434991 | 390 tested, 10% active | activation, % at 3 µM | CHO-V1R cells, Fluo-8 calcium fluorescence, agonist;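 active means mean activation over triplicate exceeds the hit threshold set in the earlier primary screen, cut at about 20% in these data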;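 further: peak over basal fluorescence ratio within a 100 second read; 0% = DMSO alone and 100% = 3 nM vasopressin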
Active calls of the source: *; . = no result given. Rows were chosen to be rich in hits. Some 0.55% of all compounds tested hit in one or more screens of this group.

SMILES	TRPML3 ag	V1aR counter	zfTRPN1 agonist	OXTR potentiator	OXTR agonist	OXTR ag confirm	V1R ag counter 3x
COc1ccc(OC)c2sc(N(CCCN(C)C)C(=O)CCS(=O)(=O)c3ccccc3)nc12	.	1	.	-1	6	.	.
CC(C)NS(=O)(=O)c1ccc(NC(=O)C(C)OC(=O)C2CCC2)cc1 (configuration not stated)	.	3	.	-8	3	.	.
C=CCOC(=O)C1=C[C@@H](c2ccc(C(F)(F)F)cc2)[C@H](CCCO)[C@@H](OCC)O1	1	-2	0	-9	20*	-1	0
Cn1cccc1P(=O)(c1cccn1C)c1cccn1C	0	0	0	-13	31*	1	1
O=C(CCN1C(=O)C2C3C=CC(C4CC34)C2C1=O)Nc1ccc(Cl)cc1O (configuration not stated)	.	5	.	-9	5	.	.
Cc1onc(-c2ccccc2Cl)c1C(=O)Nc1ccc(-c2cn3cccnc3n2)cc1	1	1	2	-5	1	.	.
CCC1(CC)NC(=O)N(CC(=O)OCC(=O)Nc2cc(OC)ccc2OC)C1=O	.	0	.	-5	0	.	.
O=C(CCC(=O)NNC(=O)c1ccc(Cl)cc1Cl)NCc1ccccc1	.	-1	.	4	-1	.	.
OC(c1cc(C(F)(F)F)nc2c(Cl)cc(Cl)cc12)C1CCCCN1 (configuration not stated)	2	9	2	-15	23*	9	5
COc1ccccc1NS(=O)(=O)c1ccc(C(=O)N2CCCC(C(F)(F)F)C2)cc1 (configuration not stated)	.	6	.	-12	5	.	.
COc1ccc(S(=O)(=O)N2CC(C)N(S(=O)(=O)c3ccc(OC)cc3)CC2C)cc1 (configuration not stated)	.	0	.	-8	0	.	.
C=CCOC(=O)C1=C[C@H](c2ccc(C(F)(F)F)cc2)[C@@H](CCCO)[C@H](OCC)O1	0	1	-1	-3	-1	.	.
C=CCn1cc(CN2CCC(C(=O)Nc3cccc(-c4cccc(F)c4)c3)CC2)c(C)n1	.	5	.	-9	2	.	.
O[C@@H](c1cc(C(F)(F)F)nc2c(C(F)(F)F)cccc12)[C@H]1CCCCN1	.	9	.	-18	17	.	.
Cc1ccc(NC(=O)CN2C(=O)NC(C)(c3ccc(Cl)cc3)C2=O)cc1 (configuration not stated)	.	16	.	-10	22*	10	10
CCc1cc(C(=O)N2CCCC(CO)(Cc3ccc(F)cc3)C2)n(C)n1 (configuration not stated)	.	2	.	-6	2	.	.
O=C(Nc1ccc([N+](=O)[O-])cc1)Nc1nc(-c2ccc(Cl)s2)cs1	2	7	3	-11	17	.	.
Nc1ccc(Br)c2c1C(=O)c1ccccc1C2=O	9	10	12	-13	34*	6	3
NS(=O)(=O)c1ccc(CCNCc2cc(Cl)ccc2OCc2ccccc2)cc1	.	17	.	-23	22*	8	8
NC(=O)c1c(NC(=O)c2ccncc2)sc2c1CCCCCC2	.	13	.	-8	24*	14	21*
O=C(COc1ccc2ccc(=O)oc2c1)Nc1cccc(S(=O)(=O)N2CCCCC2)c1	.	12	.	-10	21*	8	9
Cc1oc2ccc(Br)cc2c(=O)c1-c1nn[nH]n1	0	1	0	0	1	.	.
O=C(CN1C(=O)COc2ccc(S(=O)(=O)N3CCCC3)cc21)NCc1ccccn1	1	0	1	3	0	.	.
CCOC(=O)C1=C(N)N2C(=O)C(C)SC2=C(C(=O)OC)C1c1ccccc1OC (configuration not stated)	0	13	0	-18	31*	7	8
COc1ccc(/C=C2\CCc3ccccc3C2=O)cc1Cn1nc(C)cc1C	-1	20	0	-16	23*	5	3
SMILES	TRPML3 ag	V1aR counter	zfTRPN1 agonist	OXTR potentiator	OXTR agonist	OXTR ag confirm	V1R ag counter 3x
CC1CCCC(NC(=O)CSc2ncccn2)C1C (configuration not stated)	.	0	.	-3	0	.	.
O=C(NCc1ccccc1)c1sc(=S)n2c1[nH]c(=O)c1ccccc12	0	13	4	-23	21*	12	11
CSc1ccc2c(c1)N(CCC1CCCCN1C)c1ccccc1S2 (configuration not stated)	1	9	2	-10	24*	16	5
COc1ccccc1C(=O)NNC(=S)NC(=O)c1cc(OC)c(OC)c(OC)c1	2	12	3	-18	21*	8	19
O=C(O)c1ccc2c3c(cccc13)C(=O)N(c1ccccc1)C2=O	1	2	0	1	1	.	.
O=C(O)c1ccc(N2C(=O)c3cccnc3C2=O)cc1	0	0	2	-2	0	.	.
Cc1[nH]c2ccccc2c1/C=N/Nc1ccc([N+](=O)[O-])cc1	10	18	13	-6	21*	25*	35*
Cc1cccc(/N=C/c2sc3ccccc3c2O)n1	1	3	2	-18	1	.	.
COc1cc(C(=O)N2CCCN(C)CC2)cc(OC)c1C	.	1	.	-9	0	.	.
Cc1cc(C)c(S(=O)(=O)N2CCOCC2)c(C)c1N(C)S(=O)(=O)c1ccccc1	.	1	.	-4	0	.	.
O=C(Nc1ccccn1)c1ccc2c(c1)S(=O)(=O)c1ccccc1C2=O	1	0	2	-6	2	.	.
COc1ccccc1NC(=O)c1cc2cc(Br)ccc2cc1O	5	13	13	-23	16	.	.
COC(=O)[C@]1(C)CCC[C@@]2(C)C3CC[C@@]4(C)C[C@]3(CCC21)CC(=O)N4Cc1ccc(OC)cc1 (some centres not stated)	.	0	.	-4	-1	.	.
O=C(COC(=O)c1cc(S(=O)(=O)N2CCCC2)ccc1O)Nc1ccc(SC(F)F)cc1	.	17	.	-11	21*	15	13
Nc1nc(Cl)cc(N2CCC(c3cc(-c4ccc(Cl)cc4)n[nH]3)CC2)n1	4	14	5	-13	22*	9	11
Nc1nonc1C(=O)NCCNCc1cc(Br)ccc1OCc1ccc(F)cc1	2	13	0	-8	20*	8	10
COc1ccc(-n2ncc(C(=O)N3CCN(c4ccc(F)cc4)CC3)c2C)cc1	2	1	5	-4	1	.	.
CC(NCC(O)COc1ccc2ccccc2c1)c1ccccc1 (configuration not stated)	.	13	.	-18	22*	10	7
Cc1cc(C)c2c(=O)n(CC(=O)Nc3ccc(Br)c(C)c3)sc2n1	6	20	4	-12	37*	10	7
OCCN1CCN(C2CCC(c3ccc(F)cc3)c3ccc(F)cc32)CC1 (configuration not stated)	.	17	.	-14	31*	3	1
